ChEMBL document CHEMBL5724801, “EUbOPEN Chemogenomics Library - Multiplex” (2024)
Several values for one entry are separate records, joined by “and”; a condition that tells them apart may be missing. Identical values can stand only once.

Tested on: U2OS
Assay: Multiplex assay against U2OS
Type: toxicity, cell-based
Conditions: human
Outline: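 Phenotypes for tubulin, mitochondrial mass and membrane permeability are expressed as per cents of healthy-nucleus cells. Cells were stained live at seeding with Hoechst33342, BioTracker Green Microtubule Cytoskeleton Dye, MitoTracker Red and Annexin V Alexa Fluor 680, then imaged after compound addition on a CQ1 microscope at 37°C and 5% CO2. Machine-learning gating in CellPathfinder separated Hoechst high-intensity objects from normal cells, divided normal cells by nuclear state (healthy, pyknosed, fragmented) and divided pyknosed cells into mitotic or apoptotic.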

[1] = 12 h, 1 µM, compound concentration 1 uM
[2] = 12 h, 10 µM, compound concentration 10 uM
[3] = 24 h, 1 µM, compound concentration 1 uM
[4] = 24 h, 10 µM, compound concentration 10 uM
[5] = 48 h, 1 µM, compound concentration 1 uM
[6] = 48 h, 10 µM, compound concentration 10 uM

SMILES: O=C(NCC(=O)N1CC[C@H](N[C@H]2CC[C@@](O)(c3ccc(-c4ncccn4)cn3)CC2)C1)c1cccc(C(F)(F)F)c1 [PF-4136309]
- Population Apoptotic (%) [1]: 79% and 93%
- Population Fragmented Nuclei (%) [1]: 25% and 13%
- Population Healthy Nuclei (%) [1]: 64% and 74%
- Population Hoechst High Intensity Objects (%) [1]: 1% and 4%
- Population Membrane Permeable-Phenotype (%) [1]: 6% and 11%
- Population Mitochondria Different-Phenotype (%) [1]: 3% and 5%
- Population Normal (%) [1]: 98% and 95%
- Population Pyknosed Nuclei (%) [1]: 9% and 12%
- Population Tubulin-Different-Phenotype (%) [1]: 4% and 8%
- Total Cell Count [1]: 249 and 138
- Population Apoptotic (%) [2]: 68% and 60%
- Population Fragmented Nuclei (%) [2]: 25% and 22%
- Population Healthy Nuclei (%) [2]: 62% and 66%
- Population Hoechst High Intensity Objects (%) [2]: 4% and 1%
- Population Membrane Permeable-Phenotype (%) [2]: 15% and 25%
- Population Mitochondria Different-Phenotype (%) [2]: 4% and 10%
- Population Mitotic Cells (%) [2]: 31% and 40%
- Population Normal (%) [2]: 95% and 98%
- Population Pyknosed Nuclei (%) [2]: 12% and 11%
- Population Tubulin-Different-Phenotype (%) [2]: 9% and 11%
- Total Cell Count [2]: 242 and 90
- Population Apoptotic (%) [3]: 80% and 91%
- Population Fragmented Nuclei (%) [3]: 22% and 16%
- Population Healthy Nuclei (%) [3]: 69% and 76%
- Population Hoechst High Intensity Objects (%) [3]: 1% and 3%
- Population Membrane Permeable-Phenotype (%) [3]: 4% and 5%
- Population Mitochondria Different-Phenotype (%) [3]: 2% and 4%
- Population Mitotic Cells (%) [3]: 20% and 8%
- Population Normal (%) [3]: 98% and 96%
- Population Pyknosed Nuclei (%) [3]: 8% and 7%
- Population Tubulin-Different-Phenotype (%) [3]: 2%
- Total Cell Count [3]: 304 and 169
- Population Apoptotic (%) [4]: 83% and 75%
- Population Fragmented Nuclei (%) [4]: 23% and 21%
- Population Healthy Nuclei (%) [4]: 62% and 70%
- Population Hoechst High Intensity Objects (%) [4]: 3% and 0%
- Population Membrane Permeable-Phenotype (%) [4]: 10% and 15%
- Population Mitochondria Different-Phenotype (%) [4]: 3% and 11%
- Population Mitotic Cells (%) [4]: 16% and 25%
- Population Normal (%) [4]: 96% and 99%
- Population Pyknosed Nuclei (%) [4]: 13% and 7%
- Population Tubulin-Different-Phenotype (%) [4]: 3% and 7%
- Total Cell Count [4]: 271 and 102
- Population Apoptotic (%) [5]: 87% and 96%
- Population Fragmented Nuclei (%) [5]: 14% and 12%
- Population Healthy Nuclei (%) [5]: 74% and 75%
- Population Hoechst High Intensity Objects (%) [5]: 2% and 3%
- Population Membrane Permeable-Phenotype (%) [5]: 4% and 6%
- Population Mitochondria Different-Phenotype (%) [5]: 3%
- Population Mitotic Cells (%) [5]: 12% and 4%
- Population Normal (%) [5]: 97% and 96%
- Population Pyknosed Nuclei (%) [5]: 11%
- Population Tubulin-Different-Phenotype (%) [5]: 3% and 4%
- Total Cell Count [5]: 443 and 224
- Population Apoptotic (%) [6]: 69% and 92%
- Population Fragmented Nuclei (%) [6]: 22% and 20%
- Population Healthy Nuclei (%) [6]: 61% and 60%
- Population Hoechst High Intensity Objects (%) [6]: 4% and 0%
- Population Membrane Permeable-Phenotype (%) [6]: 9% and 15%
- Population Mitochondria Different-Phenotype (%) [6]: 5% and 8%
- Population Normal (%) [6]: 95% and 100%
- Population Pyknosed Nuclei (%) [6]: 15% and 18%
- Population Tubulin-Different-Phenotype (%) [6]: 4%
- Total Cell Count [6]: 360 and 138

SMILES: CC(C)(C)c1cc(NC(=O)Nc2ccc(-c3cn4c(n3)sc3cc(OCCN5CCOCC5)ccc34)cc2)no1 [QUIZARTINIB]
- Population Apoptotic (%) [1]: 48% and 78%
- Population Fragmented Nuclei (%) [1]: 24% and 17%
- Population Healthy Nuclei (%) [1]: 61% and 70%
- Population Hoechst High Intensity Objects (%) [1]: 6% and 1%
- Population Membrane Permeable-Phenotype (%) [1]: 13% and 6%
- Population Mitochondria Different-Phenotype (%) [1]: 4% and 6%
- Population Mitotic Cells (%) [1]: 51% and 21%
- Population Normal (%) [1]: 93% and 98%
- Population Pyknosed Nuclei (%) [1]: 14% and 11%
- Population Tubulin-Different-Phenotype (%) [1]: 8% and 4%
- Total Cell Count [1]: 213 and 119
- Population Apoptotic (%) [2]: 58% and 23%
- Population Fragmented Nuclei (%) [2]: 30% and 11%
- Population Healthy Nuclei (%) [2]: 47% and 65%
- Population Hoechst High Intensity Objects (%) [2]: 13% and 6%
- Population Membrane Permeable-Phenotype (%) [2]: 85% and 62%
- Population Mitochondria Different-Phenotype (%) [2]: 26% and 33%
- Population Mitotic Cells (%) [2]: 41% and 76%
- Population Normal (%) [2]: 86% and 94%
- Population Pyknosed Nuclei (%) [2]: 21% and 22%
- Population Tubulin-Different-Phenotype (%) [2]: 76% and 54%
- Total Cell Count [2]: 197 and 100
- Population Apoptotic (%) [3]: 57% and 62%
- Population Fragmented Nuclei (%) [3]: 25% and 15%
- Population Healthy Nuclei (%) [3]: 56% and 72%
- Population Hoechst High Intensity Objects (%) [3]: 2% and 0%
- Population Membrane Permeable-Phenotype (%) [3]: 15% and 9%
- Population Mitochondria Different-Phenotype (%) [3]: 8% and 4%
- Population Mitotic Cells (%) [3]: 42% and 37%
- Population Normal (%) [3]: 97% and 99%
- Population Pyknosed Nuclei (%) [3]: 17% and 12%
- Population Tubulin-Different-Phenotype (%) [3]: 7% and 5%
- Total Cell Count [3]: 234 and 134
- Population Apoptotic (%) [4]: 63% and 51%
- Population Healthy Nuclei (%) [4]: 34% and 58%
- Population Hoechst High Intensity Objects (%) [4]: 11% and 2%
- Population Membrane Permeable-Phenotype (%) [4]: 55% and 40%
- Population Mitochondria Different-Phenotype (%) [4]: 38% and 32%
- Population Mitotic Cells (%) [4]: 36% and 48%
- Population Normal (%) [4]: 88% and 97%
- Population Pyknosed Nuclei (%) [4]: 30%
- Population Tubulin-Different-Phenotype (%) [4]: 45% and 30%
- Total Cell Count [4]: 195 and 96
- Population Apoptotic (%) [5]: 60% and 73%
- Population Fragmented Nuclei (%) [5]: 21% and 16%
- Population Healthy Nuclei (%) [5]: 61% and 72%
- Population Hoechst High Intensity Objects (%) [5]: 3% and 2%
- Population Membrane Permeable-Phenotype (%) [5]: 7% and 9%
- Population Mitochondria Different-Phenotype (%) [5]: 2% and 7%
- Population Mitotic Cells (%) [5]: 39% and 26%
- Population Normal (%) [5]: 96% and 97%
- Population Pyknosed Nuclei (%) [5]: 16% and 10%
- Population Tubulin-Different-Phenotype (%) [5]: 3% and 6%
- Total Cell Count [5]: 297 and 180
- Population Apoptotic (%) [6]: 72% and 56%
- Population Fragmented Nuclei (%) [6]: 33% and 19%
- Population Healthy Nuclei (%) [6]: 25% and 48%
- Population Hoechst High Intensity Objects (%) [6]: 9% and 5%
- Population Membrane Permeable-Phenotype (%) [6]: 41% and 35%
- Population Mitochondria Different-Phenotype (%) [6]: 33%
- Population Mitotic Cells (%) [6]: 27% and 43%
- Population Normal (%) [6]: 90% and 94%
- Population Pyknosed Nuclei (%) [6]: 40% and 32%
- Population Tubulin-Different-Phenotype (%) [6]: 33% and 28%
- Total Cell Count [6]: 219 and 98
